This is an account of results in the EternaBench riboswitch data.

The data set concerns MS2 coat protein. Briefly: apparent Kd, MS2 coat protein; higher = weaker binding; RNA-MaP array. The method in brief: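 Designs measured on fewer than 10 clusters were excluded from the data. The rest were RNAs transcribed from sequenced DNA templates on an Illumina sequencing chip and incubated at room temperature, with or without input ligand, with fluorescently labeled MS2 coat protein at 1.5 nM to 3 μM for 0.8–1.5 h at the lowest to 10–20 min at the highest concentrations. Apparent Kd is the median of the per-cluster binding-curve fits.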

The mark [1] stands for this setting: designed as: OFF switch for flavin mononucleotide, no ligand.
[2] abbreviates: ligand present: flavin mononucleotide, designed as: OFF switch for flavin mononucleotide.
Setting [3] is: designed as: ON switch for flavin mononucleotide, no ligand.
[4] abbreviates: ligand present: flavin mononucleotide, designed as: ON switch for flavin mononucleotide.
Setting [5] is: designed as: OFF switch for theophylline, no ligand.
Where [6] appears, read: ligand present: theophylline, designed as: OFF switch for theophylline.
The mark [7] stands for this setting: designed as: OFF switch for tryptophan, no ligand.
Where [8] appears, read: ligand present: tryptophan, designed as: OFF switch for tryptophan.

What is called apparent Kd is a dissociation constant that holds for the conditions of the assay. As to “UUGGCGUCAGGAUAUACCGGUCGAUUCACAAUGAACUCCGUACAUGAGGAUCACCCAUGUAGAAGGGACAGUGG”, the “apparent Kd” value amounted to 6.22 nM under setting [1] and 6.07 nM under setting [2].
“AACAAACACAUGAGGAUCACCCAUGUCCUUGAUAUAAUUACUCAGGAUAUCAUGUCCUCUCACCGUGAGAAGGGAGUCAAAACC”: the “apparent Kd” value runs as follows: under setting [3], 76.8 nM; under setting [4], 59.5 nM.
Take “CAGUGAGAGUCGGCCGCCACUUAACGCAAGUAGCGCAACCCAAAACAUGAGGAUCACCCAUGUCGAAGGACCGGGACAAUGAGCG”: the “apparent Kd” value reads like this: (designed as: ON switch for tryptophan, no ligand) 12.9 nM; (ligand present: tryptophan, designed as: ON switch for tryptophan) 12.2 nM.
Consider “GGAUGUAGACAGGAUAUUGCCAUUCCAAUGCGCCAAGAAGGGUCUACAUGAGGAUCACCCAUGUAAAGAAUAGG”, for which the “apparent Kd” value under setting [1] was found to be 207 nM and the “apparent Kd” value under setting [2] is 106 nM.
For “GGUAGUACCGUAGGAUAUUCCGCUUACAUGAGGAUCACCCAUGUGGCUGGUAUUUCGUCAAAGAAGAAGAAGGACGUCUGCGCG” the same measures were 6.85 nM and 6.43 nM.
As for “UUUUUCCUGUAUAUCGGUACAUGAGGAUCACCCAUGUUCCCAGAGGAUAUUUGAUGGUGGGUAACAAAGAAGGCUGGCUACAGG”, the “apparent Kd” value is, setting by setting: under setting [3], 20.6 nM; under setting [4], 9.31 nM.
On to “UAACCAAAUGGAUGACCACAUGAGGAUCACCCAUGUCGGCAACAGGAUAUUAUCAGAUGGGCUAAUAAGAAGGGUUACUCAGCC”, for which the “apparent Kd” value turned out to be 14.9 nM under setting [1] and 13.2 nM under setting [2].
Take “CGCUGUUGGCAGGAUAUAUUCGCAGCCCAGGCAAUAGAAGGGCCGACAUGAGGAUCACCCAUGUGUCUACAGGG”: the “apparent Kd” value turned out to be 117 nM under setting [1] and 341 nM under setting [2].
Turning to “AUUGUGAACCUGAUCGUAUAAUGUAGCGAUACCAGUAUAAUACAUUACCCUUGGCAGCGCGACACAUGAGGAUCACCCAUGUAAG”, the “apparent Kd” value amounted to 26.5 nM under setting [5] and 39.4 nM under setting [6].
Turning to “CUUAACAAAGGAUAUACACAAAUGAUUAAGGUGCCGGGAAAACAUGAGGAUCACCCAUGUAGAAGGUUGUAACA”, the “apparent Kd” value worked out at 8.1 nM under setting [1] and 7.75 nM under setting [2].
“CGUGGCAAUCAAGGAUAUCACUUCUAGAUACCGUGAGAAGGUGAGCGUCUCUGCAAAGAGCGGGACAUGAGGAUCACCCAUGUA”: the “apparent Kd” value was found to be 255 nM under setting [3] and 162 nM under setting [4].
As to “ACCUAAGCCACAGAUACCAGAGUAAUAGGCCAAUUUCAAAACAUGAGGAUCACCCAUGUACUCCCUUGGCAGCUGCGAAUCGAAA”, the “apparent Kd” value came to 10.9 nM under setting [5] and 15.2 nM under setting [6].
Consider “GCUAGUUCACAGAAGGCGUCCGUGGGUGGCGCCUUACAUGAGGAUCACCCAUGUCAACCGUGCGACGAGGAUAUGUCAAUCGCA”, for which the “apparent Kd” value is, setting by setting: under setting [1], 22.5 nM; under setting [2], 21.6 nM.
On to “UACAUGAGGAUCACCCAUGUCUCUAGUCGUUUUUGUUAGAAUAGAAGGAGUCGCAUAAAGCAUAACUAGGAUAUAUUCUUGUUU”, for which the “apparent Kd” value under setting [3] came to 16.3 nM and the “apparent Kd” value under setting [4] was 11.6 nM.
In the same order, the values of “UAGCAAUUACAUGAGGAUCACCCAUGUCUAUCGCAGAACAAGCAGGAUAUAGUGACACGACUCCGCUAGAAGGGCUCCUCUGUU” are 62.4 nM and 55.3 nM.
For the sequence “ACGCGCUGGGCGGCCGCCACUCACCUGCCGUGGACAUUUCGAGGUCACAUGAGGAUCACCCAUGUGAGGACCGGGCCCUGUAGGC”, the “apparent Kd” value is, setting by setting: under setting [7], 13.2 nM; under setting [8], 21.2 nM.
In the case of “UUAAUACAUGAGGAUCACCCAUGUUAGGAUAUAGAAAUCGCUGGUGCGAGAAGACAGGCUAGAAGGAACACGGA”, the “apparent Kd” value by setting is: under setting [1], 10.2 nM; under setting [2], 9.62 nM.
As to “AAAGCUACCAAAGGAUAUUGUUUCCAUCACACAUGAGGAUCACCCAUGUAGCCAUAAACGGAUCGCAAGAAGGUUGGGAAAGUG”, the “apparent Kd” value is, setting by setting: under setting [3], 18.3 nM; under setting [4], 9.07 nM.
On to “UAUGUCGGGAAGAAGGUAAUAACGGGAUUGACAUGAGGAUCACCCAUGUGUACGAGUUAGUUGCUUAAGGAUAUUCUCGCCCAU”, for which the “apparent Kd” value under setting [1] turned out to be 6.37 nM and the “apparent Kd” value under setting [2] came to 5.73 nM.
Regarding “AAAGCCUUUCUAGGAUAUCAAUACAGUCGUGGUUGAGAAGGAGAAACUGCGUUCUAGACAUGAGGAUCACCCAUGUCCUCAAUG”, the “apparent Kd” value runs as follows: under setting [3], 98.6 nM; under setting [4], 71.9 nM.
On to “CCGCGCACUGGAGGAUAUAAUCGAACAUGAGGAUCACCCAUGUUAGACGUGGUACGAGCGUUCCAUUAGAAGGCCACUCUGCGU”, for which the “apparent Kd” value turned out to be 27.1 nM under setting [1] and 52.8 nM under setting [2].
In the case of “GUUCGUCCUACGGCCGCCACUAAAACACAUGAGGAUCACCCAUGUUAGUAUCCUGGCUGGUGUGAUAGGACCGGGUAGGGAAGAA”, the “apparent Kd” value stood at 12.1 nM under setting [7] and 24.1 nM under setting [8].
Take “AUCUCUGACUAAGGAUAUGCGGCAAAGAGCCUCUCAGAAAACAUGAGGAUCACCCAUGUAUGGACGCAGAAGGUAGUAGCCCAC”: the “apparent Kd” value by setting is: under setting [3], 9.06 nM; under setting [4], 21.4 nM.
Regarding “GCUGACCAGGAGAAGGGAUACGGUCUCCUUGUGGAAAUGAACAUGAGGAUCACCCAUGUAUUAGAUCAGGAUAUCCAAUGGAGG”, the “apparent Kd” value is, setting by setting: under setting [1], 13.4 nM; under setting [2], 14.4 nM.
On to “GAACAACAUGAGGAUCACCCAUGUGACAGCCGUCAAGGAUAUUCCGGGAAAGGAGGUCCGGAAGAAGGUGAUCGUA”, for which the “apparent Kd” value came out at 265 nM under setting [3] and 341 nM under setting [4].
As to “UCGAUGGUAUCUGAUACCAGUAGCGUGCGUUACAUGAGGAUCACCCAUGUGCCUAUACUUUACCCUUGGCAGCAGUGGAUUCGAU”, the “apparent Kd” value reads like this: (designed as: ON switch for theophylline, no ligand) 207 nM; (ligand present: theophylline, designed as: ON switch for theophylline) 58.5 nM.
For “ACAUGAGGAUCACCCAUGUUUGACUGGGCUUGCUCUCGCCGUAGAAGGUUUCAUUAAGUAGAGGAAAAGGAUAUACACUGGGCC”, the “apparent Kd” value is 12.2 nM under setting [1] and 10.7 nM under setting [2].
Consider “AGAAUAUGAAUAGGAUAUCUGCGUAAUGAUAAAAGAGAAGGAAUUAGAAGUAUUACAUGAGGAUCACCCAUGUUUGAUAAGAAA”, for which the “apparent Kd” value under setting [3] stood at 9.61 nM and the “apparent Kd” value under setting [4] was found to be 8.77 nM.
Turning to “CAGAACAACGAAGGAUAUGCGAAACAUGAGGAUCACCCAUGUGUGGUUUUACUCAAACACCUGUCGCAGAAGGUCGCGUAACGA”, the “apparent Kd” value was found to be 37.9 nM under setting [1] and 31.1 nM under setting [2].
In the same order, the values of “CGGCAACUGUAGAAGGAGCAUCCCACAUCUAAGCUAGGAUAUACGUAAUGUAUGUACAUGAGGAUCACCCAUGUGUGCACCAGG” are 26.4 nM and 24.2 nM.
“CUCUUGCGGUUAGGAUAUUCCCUUGAAAACAAUGAAGAAGGAACCAGAUGAUCACAUGUCCUACAUGAGGAUCACCCAUGUUAA”: the “apparent Kd” value under setting [1] stood at 353 nM and the “apparent Kd” value under setting [2] turned out to be 211 nM.
Regarding “AUUACCCCAUGAGGAUAUCCAAUAAGGAGAGACAUGAGGAUCACCCAUGUCGACGGACGCAUACAGGAGAAGGCAUGGACUAGC”, the “apparent Kd” value under setting [3] is 13.6 nM and the “apparent Kd” value under setting [4] was 7.54 nM.
Consider “GGUUCGCAUGUAGGAUAUCGCAAUAUAAACAUGAGGAUCACCCAUGUAACAAUGUAAACGGACAACGAGAAGGACAUCAACUCC”, for which the “apparent Kd” value reads like this: under setting [3], 44.6 nM; under setting [4], 22.8 nM.
Turning to “CGCUGCCGAAGAGGAUAUCCCACGACCCAAACUGGAGAAGGCUUUAGGUUUUGCCGACAUGAGGAUCACCCAUGUGUCAGUGCA”, the “apparent Kd” value runs as follows: under setting [1], 13.1 nM; under setting [2], 11.4 nM.
In the same order, the values of “UGGUCACAUGAGGAUCACCCAUGUAAGGAUAUCCGCGCCAUAGAGGAAAAGACGGUAUGGAGAAGGUACAGCUU” are 29.9 nM and 26.9 nM.
For “UAUGCGUUUUCAGGAUAUGCACACAUGAGGAUCACCCAUGUAGGUCUGCGGCGGCAUCCUCCUUUGCAGAAGGGAAUCGCGCUU” the same measures were 44.1 nM and 71.6 nM.
Take “UUCCCUGCUUAGGAUAUCUAGACAAGACGGUCAAGAGAAGGAAGUACAUGAGGAUCACCCAUGUUUAGCAUGAA”: the “apparent Kd” value under setting [1] is 10.5 nM and the “apparent Kd” value under setting [2] worked out at 14.2 nM.
In the same order, the values of “AAACUAUGAGGAUAUACAUGAGGAUCACCCAUGUCGGUACUGGUAUGGCCCUGAUCCCGUAGAAGGCAUCGGUC” are 369 nM and 436 nM.
For “ACUACGCUAGGAUAUACGAGGAGUGCAUGGAAGCGUUUGACACAUGAGGAUCACCCAUGUAGAAGGAGCUGCAA” the same measures were 7.75 nM and 16.1 nM.
In the same order, the values of “AUACUAAACAUGAGGAUCACCCAUGUGACGUCAGGUCAGUUGAGAAGGCUAGGGAUGCUAGAUGUAGAGGAUAUCAGCGACGGA” are 15.4 nM and 9.76 nM.
As to “GUCUCCUGAGAGAAGGCUCGCUCCGAGGAAUAGAGAGGAUAUCUACAUGAGGAUCACCCAUGUUGCCGAGGGAAAUGCACGGGU”, the “apparent Kd” value runs as follows: under setting [1], 68.9 nM; under setting [2], 90.5 nM.
As for “UUAUAAGAGAUAGGAUAUUCCGACAAAAUCGAUGAAGAAGGAUCACUCAAAACAUGAGGAUCACCCAUGUAUAUAACAAAUGUU”, the “apparent Kd” value is 57.5 nM under setting [3] and 25.4 nM under setting [4].
With “GCGAAGCAAGGAUAUGCCCGGCGAUACAUGAGGAUCACCCAUGUGAUGUAGUUAGUUGUAGCAGAAGGUGCGCGAU”, the “apparent Kd” value by setting is: under setting [1], 17.6 nM; under setting [2], 11.4 nM.
For “UAUUGUUUAGGAUAUACAUGAGGAUCACCCAUGUCAACGACCGUUAUAAAAUCUAAGUGUAGAAGGAAACGCCC” the same measures were 13.4 nM and 12.1 nM.
For “UCGGACGGAGGAUAUACUAUGACUCCCACGGCAUGUUACGCACAUGAGGAUCACCCAUGUAGAAGGCCGCCUAA” the same measures were 4.27 nM and 7.41 nM.
Consider “CGCUCGCGGCGGAAGGAUAUGUCUAUCCGGACAUGAGGAUCACCCAUGUAUGGGUACUUGCUGCAACAGAAGGUCCGUAUUAUAUG”, for which the “apparent Kd” value reads like this: under setting [3], 290 nM; under setting [4], 120 nM.
“UCGGUUCGCGGAGGAUAUACUUCACUUCAGGAAGUAGAAGGCCGGCGGUGCUAAGGGUCACAUGAGGAUCACCCAUGUCUUCAC”: the “apparent Kd” value under setting [3] stood at 30.6 nM and the “apparent Kd” value under setting [4] is 20.7 nM.
